Test results taken from the M2OR odorant receptor database.

Molecular target: T1, UniProt L7N210
T1 sequence (whole entry): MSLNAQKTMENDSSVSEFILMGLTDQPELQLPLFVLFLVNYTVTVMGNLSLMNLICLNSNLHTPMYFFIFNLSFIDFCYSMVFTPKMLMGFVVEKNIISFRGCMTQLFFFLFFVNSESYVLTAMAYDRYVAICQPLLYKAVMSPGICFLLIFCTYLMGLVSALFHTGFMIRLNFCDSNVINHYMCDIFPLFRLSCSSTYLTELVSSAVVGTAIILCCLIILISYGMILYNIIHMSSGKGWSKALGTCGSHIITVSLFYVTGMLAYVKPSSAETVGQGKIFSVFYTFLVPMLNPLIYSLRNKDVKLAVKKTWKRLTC
Details: stereoisomer not certain
In short: (§1)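 Values were gathered from published papers (main text and supplementary material), with extra details requested from the original authors when needed, and checked for typos and inconsistencies. Each receptor–molecule pair is called responsive (active) if the original authors judged the measured signal statistically different from baseline, and non-responsive (inactive) otherwise. Assay methods varied by source, often transient mammalian cell-line luciferase assays. Recorded details include cell line, G-protein, co-transfected protein and tags.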

SMILES	odorant receptor agonist call
CCCCCCC=CC=O	inactive
CCCCCC(C)O (stereo not drawn)	inactive
OCCc1ccccc1	inactive
CCCCCC(=Cc1ccccc1)C(OC)OC	inactive
Cc1ccc2c(c1)OCC(=O)CO2	inactive
CC=C(C)C=O	inactive
CCCCCCCCCCOC(C)=O	inactive
CC(=O)C=CC1=C(C)CCCC1(C)C	inactive
CCCCCCC(C)O (stereo not drawn)	active
CC(=O)OC1(C)CCC23CC1C(C)(C)C2CCC3C (stereo not drawn)	inactive
Cc1ccc(C(C)C)c(O)c1	inactive
COc1ccccc1	inactive
C1CCOCC1	inactive
CCSSCC	inactive
C=C(C)C1CCC(C)C(O)C1 (stereo not drawn)	inactive
O=C(O)CCCCCCCCC(=O)O	inactive
Cc1ccccc1OC(=O)C(C)C	inactive

SMILES	odorant receptor agonist call
CC(=O)OCCc1ccccc1	active
CCCCCCCOC(=O)C(C)C	inactive
C=C(C)C1CCC2(C)OC2C1 (stereo not drawn)	inactive
C=CC(C)=CCC=C(C)CCC=C(C)C	inactive
C=CC(=O)CCCCC	inactive
CSSSC	inactive
CCCCCCC(=O)OCCCC	inactive
CCCCCC=CCCC=O	inactive
CCN(CC)CC	inactive
O=C(O)C1CCC1	inactive
CC(C)=CCCC(C)=CCOC(=O)C(C)C	inactive
CCCCCC(C=O)=Cc1ccccc1	inactive
OCC=Cc1ccccc1	active
CC1CC=CCCCCCCCCCC(=O)C1 (stereo not drawn)	inactive
C=CC(=C)CCC=C(C)CCC=C(C)C	inactive
CCSCC	inactive
CCCCCCCCCC=CC=O	inactive

Molecular target: T2, UniProt Q3KPB0
T2 sequence (whole entry): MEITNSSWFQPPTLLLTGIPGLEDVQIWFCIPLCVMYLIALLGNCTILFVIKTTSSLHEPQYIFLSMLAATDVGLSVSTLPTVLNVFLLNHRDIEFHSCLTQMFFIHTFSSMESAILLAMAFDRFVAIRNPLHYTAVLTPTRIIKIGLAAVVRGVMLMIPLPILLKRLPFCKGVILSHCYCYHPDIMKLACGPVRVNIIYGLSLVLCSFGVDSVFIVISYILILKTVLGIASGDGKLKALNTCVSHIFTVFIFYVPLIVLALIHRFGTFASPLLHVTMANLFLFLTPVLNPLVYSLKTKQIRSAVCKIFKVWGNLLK
Details: stereoisomer not certain
In short: as §1

SMILES	odorant receptor agonist call
CCCCCCC=CC=O	inactive
CCCCCC(C)O (stereo not drawn)	inactive
OCCc1ccccc1	inactive
CCCCCC(=Cc1ccccc1)C(OC)OC	inactive
Cc1ccc2c(c1)OCC(=O)CO2	inactive
CC=C(C)C=O	inactive
CCCCCCCCCCOC(C)=O	inactive
CC(=O)C=CC1=C(C)CCCC1(C)C	inactive
CCCCCCC(C)O (stereo not drawn)	inactive
CC(=O)OC1(C)CCC23CC1C(C)(C)C2CCC3C (stereo not drawn)	inactive
Cc1ccc(C(C)C)c(O)c1	inactive
COc1ccccc1	inactive
C1CCOCC1	inactive
CCSSCC	inactive
C=C(C)C1CCC(C)C(O)C1 (stereo not drawn)	inactive
O=C(O)CCCCCCCCC(=O)O	inactive
Cc1ccccc1OC(=O)C(C)C	inactive

SMILES	odorant receptor agonist call
CC(=O)OCCc1ccccc1	inactive
CCCCCCCOC(=O)C(C)C	inactive
C=C(C)C1CCC2(C)OC2C1 (stereo not drawn)	inactive
C=CC(C)=CCC=C(C)CCC=C(C)C	inactive
C=CC(=O)CCCCC	inactive
CSSSC	inactive
CCCCCCC(=O)OCCCC	inactive
CCCCCC=CCCC=O	inactive
CCN(CC)CC	inactive
O=C(O)C1CCC1	inactive
CC(C)=CCCC(C)=CCOC(=O)C(C)C	inactive
CCCCCC(C=O)=Cc1ccccc1	inactive
OCC=Cc1ccccc1	inactive
CC1CC=CCCCCCCCCCC(=O)C1 (stereo not drawn)	inactive
C=CC(=C)CCC=C(C)CCC=C(C)C	inactive
CCSCC	inactive
CCCCCCCCCC=CC=O	inactive
